Several values for one entry are separate records, joined by “and”; a condition that tells them apart may be missing. Equal entries are not always repeated.

The test system of data set [1] is rat. The data set can be described thus: concentration in blood after dosing. The conditions noted are these: dosed: halothane, 50000 ppm, dermal, duration: 4 hr, male, F344.
For data set [2], the system named is rat. The data set can be described thus: concentration in blood after dosing. Particulars: dosed: halothane, 50000 ppm, dermal, duration: 4 hr, male, F344. This is another data set of the same source.
For data set [3], the system named is rat. The experiment in a line: concentration in blood after dosing. The conditions noted are these: dosed: halothane, 50000 ppm, dermal, duration: 4 hr, male, F344. This is another data set of the same source.
Data set [4] relates to rat. The data set can be described thus: concentration in blood after dosing. The conditions noted are these: 50000 ppm, dermal, duration: 4 hr, male, F344.
The test system of a further data set is human. The experiment in a line: negative times count back from the end of exposure. Particulars: dosed: toluene, 200 mg/m^3, inhalation, duration: 2 hr, male. Summed up:
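Data points giving concentration or amount against time came from published in vivo toxicokinetic studies and from two structured collections. PubMed searching, classifier screening and manual review located the studies. Most points were digitised from plot screenshots using WebPlotDigitizer, the rest were copied from tables, and all keep their reported units.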

Data set [5] has as its system rat. The data set can be described thus: concentration in blood after dosing. The conditions noted are these: dosed: isoflurane, 50000 ppm, dermal, duration: 4 hr, male, F344.
Data set [6] has as its system rat. The experiment in a line: concentration in blood after dosing. Particulars: dosed: isoflurane, 50000 ppm, dermal, duration: 4 hr, male, F344. The source holds these as a separate data set.
The test system of data set [7] is rat. The data set can be described thus: concentration in blood after dosing. The conditions noted are these: dosed: isoflurane, 50000 ppm, dermal, duration: 4 hr, male, F344. This is another data set of the same source.
Data set [8] concerns rat. The data set can be described thus: concentration in blood after dosing. The conditions noted are these: dosed: isoflurane, 50000 ppm, dermal, duration: 4 hr, male, F344. The source holds these as a separate data set.
Data set [9] relates to rat. The experiment in a line: concentration in blood after dosing. The conditions noted are these: dosed: isoflurane, 50000 ppm, dermal, duration: 4 hr, male, F344. The source holds these as a separate data set.

`FC(F)(F)C(Cl)Br` (stereo not given) [halothane]: the concentration in blood in the data set with rat [1] (0.5 h) was 1420 ng/mL; in the data set on rat [1] (1 h), 2310 ng/mL; with rat [1] (2 h), 2600 ng/mL; with rat [1] (3 h), 3360 ng/mL; with rat [1] (4 h) it was 2720 ng/mL; in the data set on rat [2] (0.5 h) it was 1300 ng/mL. Moreover, the concentration in blood is 3220 ng/mL with rat [2] (2 h); 3020 ng/mL in the data set on rat [2] (3 h); 2520 ng/mL in the data set with rat [2] (4 h); 3130 ng/mL in the data set on rat [3] (0.5 h); 4930 ng/mL in the data set on rat [3] (1 h); 5210 ng/mL in the data set on rat [3] (2 h). In addition, the concentration in blood in the data set on rat [3] (3 h) stood at 5410 ng/mL; in the data set with rat [3] (4 h) it was 7710 ng/mL; in the data set on rat [4] (0.5 h, dosed: halothane) it was 623 ng/mL; with rat [4] (1 h, dosed: halothane), 2040 ng/mL; with rat [4] (2 h, dosed: halothane), 2110 ng/mL; in the data set with rat [4] (3 h, dosed: halothane), 2720 ng/mL. The same molecule returned a concentration in blood in the data set on rat [4] (4 h, dosed: halothane) of 2190 ng/mL.

Consider `O=C(O)CNC(=O)c1ccccc1` [hippuric acid], for which the “amount in urine after dosing” value in the data set with human (3.981 h) is 2.61 µmol/min; in the data set with human (7.978 h) it was 0.699 µmol/min; in the data set with human (12.06 h), 0.451 µmol/min; in the data set with human (20.04 h), 0.258 µmol/min; in the data set with human (-49 s, during exposure), 4.88 µmol/min.

As to `FC(F)OC(Cl)C(F)(F)F` (stereo not given) [isoflurane], the concentration in blood with rat [5] (0.5 h) is 1120 ng/mL; in the data set with rat [5] (1 h), 2500 ng/mL; in the data set on rat [5] (2 h), 3610 ng/mL; with rat [5] (3 h), 3220 ng/mL; in the data set with rat [5] (4 h), 2520 ng/mL; in the data set on rat [6] (0.5 h), 19.6 ng/mL. The concentration in blood in the data set with rat [6] (2 h) turned out to be 1730 ng/mL; in the data set with rat [6] (3 h), 2030 ng/mL; in the data set with rat [6] (4 h) it was 824 ng/mL; with rat [7] (0.5 h), 510 ng/mL; with rat [7] (1 h), 699 ng/mL; in the data set with rat [7] (2 h), 1610 ng/mL. Further, the concentration in blood in the data set with rat [7] (3 h) came out at 1720 ng/mL; in the data set on rat [7] (4 h), 915 ng/mL; in the data set on rat [8] (2 h) it was 1120 ng/mL; with rat [8] (3 h) it was 1520 ng/mL; with rat [8] (4 h), 1210 ng/mL; in the data set on rat [4] (0.5 h, dosed: isoflurane), 614 ng/mL. The concentration in blood is 810 ng/mL and 1520 ng/mL in the data set on rat [4] (1 h, dosed: isoflurane); 1610 ng/mL and 1420 ng/mL in the data set with rat [4] (2 h, dosed: isoflurane); 1520 ng/mL in the data set with rat [4] (3 h, dosed: isoflurane); 706 ng/mL in the data set with rat [4] (4 h, dosed: isoflurane); 418 ng/mL with rat [9] (0.5 h); 1010 ng/mL in the data set with rat [9] (1 h). Further, the concentration in blood in the data set with rat [9] (3 h) is 1610 ng/mL; in the data set on rat [9] (4 h), 516 ng/mL.

These data come from EPA's CvTdb concentration-time database.
